Measured values as given in ChEMBL document CHEMBL5126597, “Indazole MRL-871 interacts with PPARγ via a binding mode that induces partial agonism” (Bioorg Med Chem, 2022).
Calls of active or inactive are those of the source. The rule behind the calls is not given here.

How the values were obtained:
[1] = target: T1, Peroxisome proliferator-activated receptor gamma (Homo sapiens) (UniProt P37231); test: Stabilization of PPARgamma LBD (unknown origin) assessed as change in melting temperature by differential scanning fluorimetry
T1 sequence (whole entry): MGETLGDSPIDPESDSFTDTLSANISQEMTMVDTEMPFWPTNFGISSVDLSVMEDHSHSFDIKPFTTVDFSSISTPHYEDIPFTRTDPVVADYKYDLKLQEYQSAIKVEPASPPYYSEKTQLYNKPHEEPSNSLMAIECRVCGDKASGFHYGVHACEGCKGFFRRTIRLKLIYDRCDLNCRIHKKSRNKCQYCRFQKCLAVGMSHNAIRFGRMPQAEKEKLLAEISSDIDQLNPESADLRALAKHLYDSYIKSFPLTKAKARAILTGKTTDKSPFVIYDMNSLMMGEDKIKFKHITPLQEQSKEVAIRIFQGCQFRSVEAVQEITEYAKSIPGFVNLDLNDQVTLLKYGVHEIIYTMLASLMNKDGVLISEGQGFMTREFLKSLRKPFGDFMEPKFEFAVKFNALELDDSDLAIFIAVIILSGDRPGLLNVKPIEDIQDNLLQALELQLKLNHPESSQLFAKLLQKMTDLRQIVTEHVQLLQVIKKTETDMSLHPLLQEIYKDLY

[2] = Stabilization of PPARgamma LBD (unknown origin)/FITC-labeled PGC-1alpha (unknown origin) protein-protein interaction assessed as dissociation constant by fluorescence anisotropy assay; parameters: species or system Homo sapiens
Method in brief: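 Fluorescence anisotropy coactivator interaction assay: PPARγ LBD titrated to fluorophore-labelled PGC-1α peptide (10 nM) with DMSO or ligand at 10 µM. n = 3; representative data shown as mean ± s.d.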

[3] = target: T1, Peroxisome proliferator-activated receptor gamma (Homo sapiens); test: Stabilization of PPARgamma LBD (unknown origin) assessed as change in melting temperature in presence of GW9662 by differential scanning fluorimetry
[4] = target: T1, Peroxisome proliferator-activated receptor gamma (Homo sapiens); test: Stabilization of PPARgamma LBD (unknown origin) assessed as change in melting temperature in presence of SR16832 by differential scanning fluorimetry
[5] = target: T1, Peroxisome proliferator-activated receptor gamma (Homo sapiens); test: Stabilization of PPARgamma LBD (unknown origin) assessed as melting temperature at 14 uM by differential scanning fluorimetry
Method in brief: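 Differential scanning fluorimetry of PPARγ LBD (3.5 µM) with or without ligand at 14 µM (four equivalents) to obtain melting temperature. n ≥ 3, mean ± s.d.; with vs without compound compared by unpaired t-test.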

[6] = target: T1, Peroxisome proliferator-activated receptor gamma (Homo sapiens); test: Binding affinity to PPARgamma LBD (unknown origin) assessed as increase in thermal stability by differential scanning fluorimetry; details: filed as partial agonist

ΔTm [1]	Kd [2]	ΔTm [3]	ΔTm [4]	Tm [5]	Activity [6]	SMILES
3.9 °C	–	–	–	–	–	O=C(Nc1ccccc1)c1cc([N+](=O)[O-])ccc1Cl
–	370 nM	0 °C	-0.1 °C	–	–	CN(CCOc1ccc(CC2SC(=O)NC2=O)cc1)c1ccccn1 (stereo not given) [ROSIGLITAZONE]
4.4 °C	–	–	–	–	–	COc1ccc2nccc(NC(=O)c3cc([N+](=O)[O-])ccc3Cl)c2c1
–	710 nM	1.1 °C	-0.6 °C	50.2 °C	Active	O=C(O)c1ccc(-c2nn(C(=O)c3c(Cl)cccc3C(F)(F)F)c3ccccc23)cc1
